The list is not random: actives were taken first. Their share in the collection is about 4.6%.
OX1R antag-1 = blocks the human orexin 1 receptor; 0.43% of 330,000 active; inhibition, % at 5 µM; CHO/OX1R cells, Fluo-8 calcium fluorescence, orexin A; O43613; AID 434989;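 active means inhibition above its plate's threshold, mean inhibition of all tested compounds on the plate plus 3 SD, cut at about 37% in these data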;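 further: 0% = orexin A challenge wells and 100% = SB-334867-A antagonist wells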
Target sequence (O43613 whole entry, looked up): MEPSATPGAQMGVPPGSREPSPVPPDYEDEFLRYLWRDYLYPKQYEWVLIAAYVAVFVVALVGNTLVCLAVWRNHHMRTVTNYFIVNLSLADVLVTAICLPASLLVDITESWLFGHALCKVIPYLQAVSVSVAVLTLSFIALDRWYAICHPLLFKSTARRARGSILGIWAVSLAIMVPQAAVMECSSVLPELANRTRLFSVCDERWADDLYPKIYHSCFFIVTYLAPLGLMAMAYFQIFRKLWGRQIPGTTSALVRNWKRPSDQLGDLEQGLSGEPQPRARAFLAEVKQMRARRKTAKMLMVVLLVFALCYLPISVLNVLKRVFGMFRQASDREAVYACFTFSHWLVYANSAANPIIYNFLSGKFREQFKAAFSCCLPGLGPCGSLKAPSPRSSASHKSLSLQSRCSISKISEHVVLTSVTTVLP
TAAR1 agonist = agonists of human TAAR1; Q96RJ0; CHO RD-HGA16 TAAR1, Fluo-8 calcium fluorescence; vehicle wells 0%, saturating PEA agonist 100%; activation, % at 3 µM; 0.99% of 360,000 active; AID 624467;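 active means activation above the mean activation of all test compounds in the run plus 3 SD, cut at about 38% in these data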
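System: CHO RD-HGA16 cells carrying human TAAR1 plus Gα16; Incubation: 17-24 h seeding, 75 min 37 °C dye, 30 min RT; Measured by: Fluo-8 fluorescence, 5 s baseline then 140 s kinetic read; Control set: DMSO and PEA EC100; Replication: single well for each compound.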
GPR7 antagonist = antagonists of human GPR7 (neuropeptides B/W receptor 1) | inhibition, % at 4.4 µM | GPR7-expressing cells, fluorescence antagonist assay | 1.1% of 290,000 active | P48145; in the data active means inhibition above about 16%, passing the limit was not always enough;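 further: cells stimulated with the agonist NPW; 0% = agonist with vehicle and 100% = vehicle without agonist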
Target sequence (P48145 whole entry, looked up): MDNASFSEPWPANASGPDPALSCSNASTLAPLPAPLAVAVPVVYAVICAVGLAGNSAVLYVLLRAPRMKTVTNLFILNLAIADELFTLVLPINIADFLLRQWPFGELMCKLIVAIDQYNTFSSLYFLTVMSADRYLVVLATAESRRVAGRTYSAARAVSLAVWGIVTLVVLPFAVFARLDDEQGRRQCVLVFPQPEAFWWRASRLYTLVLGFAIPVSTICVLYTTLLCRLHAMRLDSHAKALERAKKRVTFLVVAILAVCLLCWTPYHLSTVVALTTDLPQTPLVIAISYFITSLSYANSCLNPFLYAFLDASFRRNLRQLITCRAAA
OX1R antag-2 = antagonists of human orexin 1 receptor (OX1R); OX1R-expressing cells, FRET antagonist read-out; O43613; 1.8% of 330,000 active; inhibition, % at 6.6 µM; in the data active means inhibition mostly above about 38%, no sharp cut-off; inactive means mostly below about 40%;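 further: 0% = agonist challenge alone and 100% = reference antagonist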
TAAR1 antagonist = human TAAR1 antagonism. inhibition, % at 3 µM. AID 624466. Q96RJ0. 1.5% of 360,000 active. CHO RD-HGA16 TAAR1, Fluo-8 calcium fluorescence, antagonist;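 active means inhibition above a per-plate cutoff, the mean inhibition of test compounds on that plate plus 3 SD, cut at about 49% in these data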;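 further: 0% = DMSO plus EC80 beta-PEA response and 100% = DMSO alone without agonist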
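Test system – hTAAR1-expressing CHO RD-HGA16 cells, Gα16-coupled · Also added – β-PEA at EC80 concentration, post-compound challenge · Compound – 3 µM, single point · Incubation – dye loading 75 min at 37 °C, then 30 min room temperature · Measured by – Fluo-8 intracellular calcium dye fluorescence, real-time kinetic reads · Benchmarks – vehicle and agonist controls · Replicates – singlicate, one well per test compound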
CHO parental Ca = signal in parental CHO cells, OX1R antagonist counter-screen; parental CHO-K1, ATP-induced calcium, Fluo-8 fluorescence; inhibition, % at 5.6 µM; 0.63% of 330,000 active; AID 463079;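 active means inhibition above that plate's mean sample inhibition plus 3 SD, cut at about 26% in these data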;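 further: 0% = ATP-challenged DMSO wells and 100% = DMSO wells without ATP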
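Test system: parental CHO cells; detection: calcium-sensitive Fluo-8 fluorescence; evaluation: percent inhibition of calcium signal; also added: ATP as calcium-mobilizing challenge; repeats: one well per compound; control set: ATP-challenged DMSO wells low, unchallenged DMSO wells high; compound: single nominal dose of 5.6 µM per compound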
nonsel antag count = counter-screen for TAAR1 antagonists: nonselective antagonists | shares compounds with TAAR1 antagonist | counterscreen cell line, calcium fluorescence, antagonist mode | inhibition, % at 3 µM | 77% of 2,400 active; in the data active means inhibition above about 22%;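 further: CHO-Ga16 host cells stimulated with ATP at an EC80 level; 0% = agonist EC80 plus vehicle and 100% = vehicle without agonist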
TAAR1 ant conf = human TAAR1 antagonism, confirmed | shares compounds with TAAR1 antagonist | TAAR1-expressing cells, fluorescence antagonist read-out | inhibition, % at 3 µM | 40% of 2,400 active; in the data active means inhibition above about 49%;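 further: CHO-Ga16 host cells challenged with agonist PEA near its EC80; 0% = agonist at EC80 plus vehicle and 100% = vehicle with no agonist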
Ga16 nonsel ag = nonselective Ga16 agonist in TAAR1 antagonist counter-screen; AID 651953; shares compounds with TAAR1 antagonist; activation, % at 3 µM; Ga16-expressing cells, calcium fluorescence, agonist counterscreen; 18% of 2,400 active; in the data active means activation above about 12%;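 further: 0% = vehicle wells and 100% = saturating stimulus response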
TAAR1 ag count = TAAR1 agonism, antagonist counter-screen | shares compounds with TAAR1 antagonist | hTAAR1 cell line, fluorescence activation, agonist mode | activation, % at 3 µM | 2% of 2,400 active; in the data active means activation above about 37%;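 further: CHO cells stably expressing TAAR1 with calcium dye readout; 0% = DMSO vehicle and 100% = full agonist response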
* = called active by the depositor.

What do the screens show for `CC(C)c1ccc(/C=N/NC(=O)c2ccc(-n3cnnn3)cc2)cc1`?
TAAR1 agonist: 16; TAAR1 antagonist: 66*; nonsel antag count: 32*; TAAR1 ant conf: 48; Ga16 nonsel ag: 9; TAAR1 ag count: 8

Results for O=C(Nc1ccccc1)C1=C[C@@H](c2coc3ccccc3c2=O)C[C@@H](OCc2ccc(CO)cc2)O1 ?
OX1R antag-1: -24; TAAR1 agonist: 8; GPR7 antagonist: -12; OX1R antag-2: 27; TAAR1 antagonist: 51*; CHO parental Ca: -26; nonsel antag count: 20; TAAR1 ant conf: 25; Ga16 nonsel ag: 2; TAAR1 ag count: -1

How did O=C(CNS(=O)(=O)/C=C/c1ccccc1)OCC(=O)N1CCC(Cc2ccccc2)CC1 do in these assays?
OX1R antag-1: 6; TAAR1 agonist: 9; GPR7 antagonist: 1; OX1R antag-2: 22; TAAR1 antagonist: 30; CHO parental Ca: 9

Results for COc1cc2c(cc1OC)C1=C(C#N)CN(C3CCCCC3)CN1CC2 ?
OX1R antag-1: -31; TAAR1 agonist: 8; GPR7 antagonist: -17; OX1R antag-2: 7; TAAR1 antagonist: 53*; CHO parental Ca: -19; nonsel antag count: 23*; TAAR1 ant conf: 34; Ga16 nonsel ag: 10; TAAR1 ag count: 7

How did O=C(CN(Cc1cccs1)S(=O)(=O)c1ccc(S(=O)(=O)NC2CCCCC2)cc1)Nc1ccccc1 do in these assays?
OX1R antag-1: -9; TAAR1 agonist: 17; GPR7 antagonist: 4; OX1R antag-2: 21; TAAR1 antagonist: 27; CHO parental Ca: -3

What do the screens show for `CCc1c(-c2ccc(OC)c(OC)c2)ncn1CCc1ccccc1OC`?
TAAR1 agonist: 32; TAAR1 antagonist: 7

How did CCc1ccc(NC(=O)c2cnc(N3CCN(c4ccccn4)CC3)c3ccccc23)cc1 do in these assays?
OX1R antag-1: 11; TAAR1 agonist: 17; GPR7 antagonist: -25; OX1R antag-2: 46; TAAR1 antagonist: 68*; CHO parental Ca: -5; nonsel antag count: 37*; TAAR1 ant conf: 55*; Ga16 nonsel ag: 12*; TAAR1 ag count: 10

Results for C=CC[C@@H](CC(=O)N(CCO)Cc1ccccc1)C(=O)N[C@H](COC(=O)[C@@H](CC=C)Cc1ccc(F)cc1)Cc1ccccc1 ?
OX1R antag-1: 29; TAAR1 agonist: 11; OX1R antag-2: 5; TAAR1 antagonist: 75*; CHO parental Ca: -9; nonsel antag count: 27*; TAAR1 ant conf: 48; Ga16 nonsel ag: 7; TAAR1 ag count: 7

How did O=C(N/N=C\c1c(F)c(F)c(F)c(F)c1F)c1ccc(-c2ccccc2)cc1 do in these assays?
OX1R antag-1: -11; TAAR1 agonist: 2; GPR7 antagonist: -9; OX1R antag-2: 5; TAAR1 antagonist: -3; CHO parental Ca: -7

Results for Cc1ccccc1-c1cc(C(=O)N/N=C/c2cccnc2)c2ccccc2n1 ?
TAAR1 agonist: 0; GPR7 antagonist: -7; TAAR1 antagonist: 0

How did CCOc1ccc(CN(C)C(=O)[C@H](Cc2ccccc2)NC(=O)OCc2ccccc2)cc1OC do in these assays?
OX1R antag-1: -15; TAAR1 agonist: 12; GPR7 antagonist: 2; OX1R antag-2: 19; TAAR1 antagonist: 62*; CHO parental Ca: -16; nonsel antag count: 30*; TAAR1 ant conf: 55*; Ga16 nonsel ag: 9; TAAR1 ag count: 8

What do the screens show for `COc1ccc(CCNC(=O)CSc2nnc(-c3ccccc3)o2)cc1OC`?
OX1R antag-1: -20; TAAR1 agonist: 2; OX1R antag-2: 12; TAAR1 antagonist: -10; CHO parental Ca: -4

What do the screens show for `CCCNC(=O)COC(=O)c1cccnc1Nc1ccccc1F`?
OX1R antag-1: -3; TAAR1 agonist: -2; GPR7 antagonist: -12; OX1R antag-2: 34; TAAR1 antagonist: -13; CHO parental Ca: -11

Results for CCS(=O)(=O)c1ccc(-c2csc(-c3ccccc3)n2)c(Cl)c1Cl ?
OX1R antag-1: -30; TAAR1 agonist: 14; GPR7 antagonist: 24; OX1R antag-2: 19; TAAR1 antagonist: 68*; CHO parental Ca: -13; nonsel antag count: 24*; TAAR1 ant conf: 24; Ga16 nonsel ag: 2; TAAR1 ag count: 5

Results for O=C1OCC(c2ccccc2)=C1c1ccccc1 ?
OX1R antag-1: -14; TAAR1 agonist: -1; GPR7 antagonist: -22; OX1R antag-2: 13; TAAR1 antagonist: 4; CHO parental Ca: -9

Results for CCN(CC(=O)Nc1ccccc1OC)C(=O)c1cc(-c2ccccc2)nn1-c1ccccc1 ?
OX1R antag-1: -27; TAAR1 agonist: 2; OX1R antag-2: 21; TAAR1 antagonist: 61*; CHO parental Ca: -9; nonsel antag count: 21; TAAR1 ant conf: 32; Ga16 nonsel ag: 7; TAAR1 ag count: -1

What do the screens show for `O=C(C1=C[C@@H](c2csc3ccccc23)C[C@@H](OCc2ccc(CO)cc2)O1)N1CCOCC1`?
OX1R antag-1: -2; TAAR1 agonist: 32; GPR7 antagonist: -6; OX1R antag-2: 22; TAAR1 antagonist: 57*; CHO parental Ca: -1; nonsel antag count: 26*; TAAR1 ant conf: 35; Ga16 nonsel ag: 6; TAAR1 ag count: 6

How did COc1ccc(C2C(C(C)=O)=C(O)C(=O)N2c2ccc(C)cc2)cc1 (centres undefined) do in these assays?
OX1R antag-1: -9; TAAR1 agonist: 3; GPR7 antagonist: 23; OX1R antag-2: 9; TAAR1 antagonist: -6; CHO parental Ca: -3

What do the screens show for `CCC(C)Sc1ccc(-c2nc3ccc(C)cn3c2NCc2ccccc2)cc1` (centres undefined)?
OX1R antag-1: 73; TAAR1 agonist: 6; OX1R antag-2: 10; TAAR1 antagonist: 72*; CHO parental Ca: 63; nonsel antag count: 39*; TAAR1 ant conf: 57*; Ga16 nonsel ag: 5; TAAR1 ag count: 8

How did CCCCOP(=O)(c1ccc(N(C)C)cc1)C(O)c1cc(OC)c(OC)c(OC)c1 (centres undefined) do in these assays?
OX1R antag-1: 2; TAAR1 agonist: 5; GPR7 antagonist: -7; OX1R antag-2: 17; TAAR1 antagonist: -16; CHO parental Ca: -24
